Series [1] is described as follows: Cytotoxicity against human HL7702 cells assessed as cell growth inhibition at 20 uM incubated for 48 hrs by MTT assay relative to control. It is filed as cell-based. Conditions: HL7702 (L02) cells.
In series [2] the test system is SK-OV-3. Put plainly: Antitumor activity against human SKOV3 cells xenografted in Balb/c nude mouse assessed as tumor growth inhibition at 50 mg/kg, po for 21 days and measured every third day. Conditions: SK-OV-3, po, 504 h, read-out: INH.
The test system of series [3] is SK-OV-3. The series is described as follows: Induction of autophagy in human SKOV3 cells assessed as LC3-II protein expression at 10 uM incubated for 48 hrs by western blot analysis. It is filed as functional, cell-based. The method in brief:
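SK-OV-3 cells in 6-well plates treated 48 h. Lysates separated by 8-15% SDS-PAGE and transferred to PVDF. Membranes blocked in 5% milk and probed overnight at 4 °C with LC3 or Beclin 1 antibodies. HRP secondary applied 1 h at room temperature; detection by ECL.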

Series [4] can be described thus: Acute toxicity in SPF Kunming mouse assessed as lethal dose administered orally as single dose and measured upto 14 days post drug administration. Conditions: in vivo, po, time <=14 day. The method in brief: (§1)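 Single oral dose groups at 0 (physiological saline blank, equal volume), 100, 500 and 1000 mg/kg. Mice housed with free access to water and food in stainless cages, 25 ± 1 °C, 12-h light/dark cycle. Survival, body weight and abnormalities recorded up to 14 days post-treatment.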

In series [5] the test system is SK-OV-3. The series is described as follows: Induction of cell cycle arrest in human SKOV3 cells assessed as reduction in CDK1 expression at 2.5 to 10 uM incubated for 48 hrs by western blot analysis. It is filed as functional, cell-based. Conditions: dose 2.5-10 µM.
The target in series [6] is T1, Poly [ADP-ribose] polymerase 1 (Homo sapiens, UniProt P09874). The series is described as follows: Inhibition of human recombinant GST-tagged PARP-1 expressed in Escherichia coli assessed as reduction in NAD+-dependent ADP ribosylation incubated for 30 mins in presence and NAD by resazurin dye based fluorescence analysis.
T1 sequence (P09874 whole entry): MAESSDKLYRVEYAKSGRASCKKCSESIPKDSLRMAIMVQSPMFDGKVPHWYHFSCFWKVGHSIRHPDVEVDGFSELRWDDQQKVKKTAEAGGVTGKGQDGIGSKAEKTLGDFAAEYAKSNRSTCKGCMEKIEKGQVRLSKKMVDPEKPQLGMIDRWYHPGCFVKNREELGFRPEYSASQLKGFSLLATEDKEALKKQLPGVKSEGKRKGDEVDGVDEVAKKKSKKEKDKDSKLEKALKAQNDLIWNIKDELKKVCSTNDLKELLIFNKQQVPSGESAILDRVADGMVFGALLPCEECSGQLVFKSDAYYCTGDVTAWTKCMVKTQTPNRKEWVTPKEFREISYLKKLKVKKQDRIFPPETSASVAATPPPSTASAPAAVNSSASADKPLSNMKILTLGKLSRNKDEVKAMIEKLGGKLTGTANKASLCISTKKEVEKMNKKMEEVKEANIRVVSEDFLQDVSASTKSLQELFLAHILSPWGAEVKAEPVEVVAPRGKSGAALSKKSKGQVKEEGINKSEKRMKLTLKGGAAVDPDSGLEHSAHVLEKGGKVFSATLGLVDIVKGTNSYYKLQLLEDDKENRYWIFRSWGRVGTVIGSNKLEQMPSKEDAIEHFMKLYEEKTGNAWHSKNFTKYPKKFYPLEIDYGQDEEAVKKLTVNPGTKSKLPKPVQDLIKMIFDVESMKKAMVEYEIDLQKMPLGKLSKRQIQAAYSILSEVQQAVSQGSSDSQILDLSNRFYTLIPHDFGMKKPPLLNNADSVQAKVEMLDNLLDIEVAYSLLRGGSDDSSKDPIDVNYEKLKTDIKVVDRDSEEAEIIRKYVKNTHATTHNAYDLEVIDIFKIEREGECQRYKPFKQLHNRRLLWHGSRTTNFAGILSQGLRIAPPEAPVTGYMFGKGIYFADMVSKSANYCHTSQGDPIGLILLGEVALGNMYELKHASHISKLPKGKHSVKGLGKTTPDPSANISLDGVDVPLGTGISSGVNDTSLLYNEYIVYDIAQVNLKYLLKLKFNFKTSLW
A short description of series [7]: Acute toxicity in SPF Kunming mouse assessed as change in body weight at 100 to 1000 mg/kg, po administered as single dose and measured upto 14 days post drug administration. It is filed as organism-based. Conditions: in vivo, 336 h, dose 100-1000 mg/kg, time <=14 day. The method in brief: as §1
Series [8] has as its target T1, Poly [ADP-ribose] polymerase 1. Put plainly: Inhibition of PARP-1 in human SKOV3 cells assessed as decrease in MCM7 protein expression level at 2.5 to 10 uM incubated for 48 hrs by western blot analysis. It is filed as cell-based. Conditions: SK-OV-3, dose 2.5-10 µM. The method in brief:
(§2)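 SK-OV-3 cells were grown in McCOY's 5A, seeded in 6-well plates and treated for 48 h. Lysate proteins were separated by 8-15 % SDS-PAGE and transferred to PVDF membranes. Membranes were blocked in 5 % nonfat milk, probed with primary antibody overnight at 4 °C and with HRP secondary antibody for 1 h at room temperature, then detected by enhanced chemiluminescence. Images are representative of 3 independent experiments.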

Series [9] shares this target. Put plainly: Inhibition of PARP-1 in human SKOV3 cells assessed as decrease in MCM5 protein expression level at 2.5 to 10 uM incubated for 48 hrs by western blot analysis. It is filed as cell-based. As to conditions: SK-OV-3, dose 2.5-10 µM. A digest of the protocol:
as §2

Series [10] in a line: Tmax in Sprague-Dawley rat at 10 mg/kg, po by LC/MS/MS analysis. It is filed as ADME, organism-based. Conditions: in vivo. The method in brief:
(§3)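 Male Sprague-Dawley rats, 4 per group, dosed once orally at 10 mg/kg or intravenously at 2 mg/kg. Blood taken from the saphenous vein for plasma. Drug levels measured by LC-MS-MS, with parameters derived by noncompartmental analysis.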

A further series concerns L02. Put plainly: Cytotoxicity against human HL7702 cells assessed as cell growth inhibition incubated for 48 hrs by MTT assay. Conditions: L02, 48 h. It is filed as cell-based. A digest of the protocol: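 Cells seeded in 96-well plates and exposed to compounds for 48 h; viability read by MTT. Each experiment repeated three times. SK-OV-3 grown in McCOY's 5A, Bel-7402 and HL-7702 in RPMI-1640, HepG2 in DMEM, Caco-2 in MEM.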

Series [11] deals with SK-OV-3. The series is described as follows: Induction of autophagy in human SKOV3 cells assessed as increase in Atg-14 protein level at 10 uM incubated for 48 hrs by western blot analysis. It is filed as functional, cell-based. A digest of the protocol:
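SK-OV-3 cells seeded in 6-well plates, treated 48 h. Protein lysates separated on 8-15 % SDS-PAGE and transferred to PVDF. Membranes blocked in 5 % nonfat milk, probed with primary antibody overnight at 4 °C, then secondary antibody 1 h at room temperature. Bands detected by enhanced chemiluminescence.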

The subject of series [12] is SK-OV-3. Put plainly: Induction of cell cycle arrest in human SKOV3 cells assessed as reduction in cyclin B1 expression at 2.5 to 10 uM incubated for 48 hrs by western blot analysis. It is filed as functional, cell-based. Conditions: dose 2.5-10 µM.
For series [13], the system named is SK-OV-3. Put plainly: Induction of autophagy in human SKOV3 cells transfected with GFP-LC3 assessed as increase in LC3 dot accumulation at 10 uM incubated for 48 hrs by TEM analysis. Conditions: in the assay text read “fluorescence microscopy” for “TEM analysis”. It is filed as functional, cell-based. A digest of the protocol: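 SK-OV-3 cells on glass coverslips infected with Ad-mCherry-GFP-LC3B for 24 h. Cells then treated at 10 µM for 48 h, fixed in 4% paraformaldehyde and examined by fluorescence microscopy.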

Another series deals with HepG2. The series is described as follows: Antiproliferative activity against human HepG2 cells assessed as cell growth inhibition at 20 uM incubated for 48 hrs by MTT assay relative to control. It is filed as functional.
Series [14] concerns the target T1, Poly [ADP-ribose] polymerase 1. Put plainly: Inhibition of PARP-1 in human SKOV3 cells assessed as inhibition of H2O2-induced poly-ADP ribose formation preincubated for 4 hrs followed by H2O2 addition and incubated overnight by Alexa Fluor 488 staining based confocal microscopic analysis. It is filed as cell-based. As to conditions: SK-OV-3, in the assay text read “incubated for 5 mins” for “incubated overnight”. A digest of the protocol:
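SK-OV-3 cells were seeded in 96-well plates and grown for 24 h, exposed to compound for 4 h, then to 10 mM H2O2 for 5 min. Cells were fixed and incubated with anti-PAR primary antibody overnight at 4 °C, then with Alexa Fluor 488 secondary antibody. Nuclei were stained with 1 % DAPI and imaged by confocal microscopy.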

The nature of series [15]: Acute toxicity in SPF Kunming mouse assessed as abnormality at 100 to 1000 mg/kg, po administered as single dose and measured upto 14 days post drug administration. It is filed as organism-based. As to conditions: in vivo, 336 h, dose 100-1000 mg/kg, time <=14 day. The method in brief: as §1
A short description of series [16]: Subacute toxicity in SPF Kunming mouse assessed as change in liver at 1000 mg/kg, po administered for 14 days by H and E staining based microscopic analysis. It is filed as organism-based. As to conditions: in vivo, 336 h, time 14 day. The method in brief:
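Twenty SPF Kunming mice (18 - 22 g), half male and half female, randomised into 2 groups of 5 males + 5 females. Treated group dosed orally at 1000 mg/kg once daily for 14 days. Death, clinical signs and body weight monitored. After 14 days: isoflurane anaesthesia, decapitation, tissues collected for H&E histology.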

For series [17], the system named is SK-OV-3. Put plainly: Induction of autophagy in human SKOV3 cells assessed as increase in formation of autophagosomes at 10 uM incubated for 48 hrs by TEM analysis. It is filed as functional, cell-based. A digest of the protocol: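 SK-OV-3 cells exposed to 10 µM for 48 h, then fixed, dehydrated and resin-embedded. 200 nm sections on formvar grids, counterstained with uranyl acetate and lead citrate, imaged by transmission electron microscopy.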

A short description of series [18]: MRT in Sprague-Dawley rat at 2 mg/kg, iv by LC/MS/MS analysis. It is filed as ADME, organism-based. As to conditions: in vivo. A digest of the protocol: as §3
Series [19] relates to SK-OV-3. The series is described as follows: Induction of apoptosis in human SKOV3 cells assessed as increase in caspase-3 expression at 2.5 to 10 uM incubated for 48 hrs by western blot analysis. It is filed as functional, cell-based. Conditions: dose 2.5-10 µM.
Series [20] addresses T1, Poly [ADP-ribose] polymerase 1. The series is described as follows: Inhibition of PARP-1 in human SKOV3 cells assessed as decrease in MCM6 protein expression level at 2.5 to 10 uM incubated for 48 hrs by western blot analysis. It is filed as cell-based. Conditions: SK-OV-3, dose 2.5-10 µM. The method in brief:
as §2

These results are taken from ChEMBL document CHEMBL4765243, “Discovery of Novel Bromophenol-Thiosemicarbazone Hybrids as Potent Selective Inhibitors of Poly(ADP-ribose) Polymerase-1 (PARP-1) for Use in Cancer” (J Med Chem, 2019).

Molecules are shown by their SMILES. Active and inactive are the calls of the source. No cut-off for these calls is given here.

With `COc1cc(/C=N/NC(N)=S)c(Br)c(Br)c1OC`, in [1], the inhibition at 48 h, 20 µM is 89.9%. Moreover, in the series on SK-OV-3 [2], the inhibition in vivo at 50 mg/kg was determined as 58.7%. The outcome in the series on SK-OV-3 [3], with SK-OV-3 [5], in the series with SK-OV-3 [11], in the series on SK-OV-3 [12], with SK-OV-3 [13] and in the series with SK-OV-3 [17] was Active. Further, the outcome in the series on SK-OV-3 [19] was Active. In addition, the LD50 at 336 h in series [4] came out at 1000 mg/kg. In addition, the values for the IC50 (in [6]; with L02) were 0.0295 µM and 13.3 µM, respectively. For the same molecule, the Activity entry in series [7], in series [15] and in series [16] was “Non-Toxic” throughout. The inhibition result in series [8], in series [9], in [14] and in [20] was “Active” throughout. Moreover, the Tmax in [10] worked out at 2.5 h. The inhibition at 20 µM in the series with HepG2 was 71.6%. For the same molecule, in series [18], the MRT is 1.14 h.
